pEC50, pIC50: −log10 of the molar value. Peptide text beside a SMILES is read from it. * marks the point of attachment. pNA = O=[N+]([O-])c1ccc(N*)cc1
What was measured:
Dengue virus [1] = assay: Inhibition of DENV2 NS2B-NS3 protease assessed as residual activity at 16 uM using Benzoyl-Nle-Lys-Arg-Arg-AMC as substrate preincubated for 3 mins followed by substrate addition by fluorescence spectrophotometer
dengue virus type 2 [2] = assay: Inhibition of DENV2 NS2B-NS3 protease assessed as residual activity up to 200 uM using Benzoyl-Nle-Lys-Arg-Arg-AMC as substrate preincubated for 3 mins followed by substrate addition by fluorescence spectrophotometer
[3] = Cytotoxicity against human HuH7 cells after 48 hrs by cell-titer glo luminescent viability assay; assay type: cell-based, Huh-7
[4] = Inhibition of DENV2 NS2B-NS3 protease using Benzoyl-Nle-Lys-Arg-Arg-AMC as substrate preincubated for 3 mins followed by substrate addition by fluorescence spectrophotometer; design: species or system Dengue virus
Summary of the method: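 Plasmid-expressed DENV-2 NS2B-NS3 protease was assayed at 37 °C, pH 9.0 (50 mM Tris-HCl, 10 mM NaCl, 20% glycerol, 1 mM CHAPS, 0.04% NaN3). Inhibitor at graded concentrations was preincubated 3 min before 33 µM substrate was added, and fluorescence was read at 356/438 nm. IC50 was derived from remaining activity (vehicle = 100%) versus concentration, as the mean of triplicates.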

dengue virus type 2 [5] = assay: Antiviral activity against DENV2 infected Vero E6 cells assessed as reduction in viral titer after 48 hrs by plaque assay; assay type: functional, Vero C1008; settings: Huh-7, 48 h, in the assay text read “Huh-7” for “Vero E6”
Summary of the method: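 Huh-7 cells (10^4/well) were infected with wild-type DENV-2 at MOI 1. Non-toxic compound concentrations were added 1 h later, and cells were incubated 48 h at 37 °C, in triplicate. Virus yield in the supernatant was titred on Vero E6 cells with 10^-1 to 10^-6 dilutions, 7-day plaque development, formaldehyde fixation and crystal violet staining. Titer reduction was judged against an untreated control.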

Dengue virus [6] = assay: Inhibition of DENV2 NS2B-NS3 protease assessed as residual activity at 20 uM using Benzoyl-Nle-Lys-Arg-Arg-AMC as substrate preincubated for 3 mins followed by substrate addition by fluorescence spectrophotometer
Dengue virus [7] = assay: Inhibition of DENV2 NS2B-NS3 protease assessed as residual activity at 200 uM using Benzoyl-Nle-Lys-Arg-Arg-AMC as substrate preincubated for 3 mins followed by substrate addition by fluorescence spectrophotometer
dengue virus type 2 [8] = assay: Inhibition of DENV2 NS2B-NS3 protease assessed as residual activity at 15 uM using Benzoyl-Nle-Lys-Arg-Arg-AMC as substrate preincubated for 3 mins followed by substrate addition by fluorescence spectrophotometer

CC(C)[C@H]1N(c2ccc([N+](=O)[O-])cc2)C(=O)[C@@H]2CCCN21
Activity (Dengue virus [1]): 66%

O=C1[C@@H]2CCCN2[C@@H](c2ccc(C(F)(F)F)cc2)N1c1ccc([N+](=O)[O-])cc1
Activity (dengue virus type 2 [2]): > 50%

O=C1[C@@H]2CCCN2[C@@H](Cc2ccc([N+](=O)[O-])cc2)N1c1ccc([N+](=O)[O-])cc1
Activity (dengue virus type 2 [2]): > 50%

CSCC[C@H](N)C(=O)N1CCC[C@H]1C(=O)Nc1ccc([N+](=O)[O-])cc1 (H-Met-Pro-pNA)
CC50 at 48 h [3]: > 100 µM
pIC50 [4]: 5.92
pEC50 (dengue virus type 2 [5]): 4.41

O=C1[C@@H]2CCCN2[C@@H](c2ccc(Cl)cc2)N1c1ccc([N+](=O)[O-])cc1
Activity (dengue virus type 2 [2]): > 50%

CC[C@H]1N(c2ccc([N+](=O)[O-])cc2)C(=O)[C@@H]2CCCN21
Activity (Dengue virus [1]): 40%

COc1ccc([C@H]2N(c3ccc([N+](=O)[O-])cc3)C(=O)[C@@H]3CCCN32)cc1
Activity (dengue virus type 2 [2]): > 50%

O=C1[C@@H]2CCCN2[C@@H](Cc2ccccc2)N1c1ccc([N+](=O)[O-])cc1
Activity (Dengue virus [6]): 58%

O=C1[C@@H]2CCCN2[C@H](c2ccc([N+](=O)[O-])cc2)N1c1ccc([N+](=O)[O-])cc1
Activity (dengue virus type 2 [2]): > 50%

C[C@H]1N(c2ccc([N+](=O)[O-])cc2)C(=O)[C@@H]2CCCN21
Activity (Dengue virus [1]): 58%

O=C1[C@@H]2CCCN2CN1c1ccc([N+](=O)[O-])cc1
Activity (Dengue virus [1]): 61%

O=C1[C@@H]2CCCN2[C@@H](c2ccccc2)N1c1ccc([N+](=O)[O-])cc1
Activity (Dengue virus [7]): 33%

O=C1[C@@H]2CCCN2[C@@H](c2cccc([N+](=O)[O-])c2)N1c1ccc([N+](=O)[O-])cc1
Activity (dengue virus type 2 [2]): > 50%

O=C1[C@@H]2CCCN2[C@@H](c2ccc([N+](=O)[O-])cc2)N1c1ccc([N+](=O)[O-])cc1
CC50 at 48 h [3]: > 100 µM
Activity (dengue virus type 2 [8]): 32%
pIC50 [4]: 5.92
pEC50 (dengue virus type 2 [5]): 4.40

O=C1[C@@H]2CCCN2[C@H](c2ccc(Cl)cc2)N1c1ccc([N+](=O)[O-])cc1
Activity (dengue virus type 2 [2]): > 50%

O=C1[C@@H]2CCCN2[C@H](c2ccc(C(F)(F)F)cc2)N1c1ccc([N+](=O)[O-])cc1
Activity (dengue virus type 2 [2]): > 50%

CC(C)c1ccc([C@H]2N(c3ccc([N+](=O)[O-])cc3)C(=O)[C@@H]3CCCN32)cc1
Activity (dengue virus type 2 [2]): > 50%

Source: ChEMBL document CHEMBL4041495, “Identification of fused bicyclic derivatives of pyrrolidine and imidazolidinone as dengue virus-2 NS2B-NS3 protease inhibitors” (Eur J Med Chem, 2017)
